Results: ChEMBL document CHEMBL1149023, “Quinone-methide triterpenes and salaspermic acid from Kokoona ochracea” (1994)
Converted amounts (≈) assume the structure as drawn.

Tests used:
MEL-2 (Homo sapiens) = assay: Cytotoxicity against human MEL-2 cells after 72 hrs by sulforhodamine B assay; details: MEL-2, 72 h, read-out: ED50 (the source's name)
Col2 = assay: Cytotoxicity against human Col2 cells after 72 hrs by sulforhodamine B assay; details: Col2, 72 h, read-out: ED50 (the source's name)
KB = assay: Cytotoxicity against human KB cells after 72 hrs by sulforhodamine B assay; format: functional; details: read-out: ED50 (the source's name)
In short: (§1)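 Cells went in triplicate into 4 concentrations (0.16–20 µg/ml) from DMSO stock, final DMSO 0.5% v/v, for 72 h at 37° in 5% CO2. Cells were fixed with cold 50% TCA and stained with 0.4% sulforhodamine B in 1% HOAc. Bound dye was dissolved in 10 mM Tris base and read at 515 nm. ED50 came from the averaged data as percent of DMSO controls. LNCaP and ZR-75-1 were kept in phenol red-free RPMI with hormone-free FBS plus 0.1 nM testosterone or estradiol, respectively.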

A-431 = assay: Cytotoxicity against human A431 cells after 72 hrs by sulforhodamine B assay; format: functional; details: A-431, 72 h, read-out: ED50 (the source's name)
In short: as §1

Lu1 = assay: Cytotoxicity against human Lu1 cells after 72 hrs by sulforhodamine B assay; format: functional; details: Lu1, 72 h, read-out: ED50 (the source's name)
In short: as §1

HT-1080 = assay: Cytotoxicity against human HT1080 cells after 48 hrs by sulforhodamine B assay; format: functional; details: HT-1080, 48 h, read-out: ED50 (the source's name)
In short: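 HT-1080 was kept in MEME with 1% NAA and 10% heat-inactivated FBS. Cells were treated in triplicate at 4 concentrations (0.16–20 µg/ml), final DMSO 0.5%, for 48 h at 37° in 5% CO2. They were fixed with cold 50% TCA and stained with sulforhodamine B; OD was read at 515 nm. ED50 was taken against DMSO-only controls.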

[1] = Cytotoxicity against human KBV1 cells after 72 hrs by sulforhodamine B assay in presence of vinblastine; format: functional; details: KB-V1, 72 h, read-out: ED50 (the source's name)
LNCaP = assay: Cytotoxicity against human LNCAP cells after 72 hrs by sulforhodamine B assay; format: functional; details: read-out: ED50 (the source's name)
In short: as §1

P388 = assay: Cytotoxicity against mouse P388 cells after 48 hrs by sulforhodamine B assay; format: functional; details: P388, 48 h, read-out: ED50 (the source's name)
In short: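 Murine P-388 was kept in Fisher's medium with 10% heat-inactivated FBS. Cells were exposed in triplicate to 4 concentrations (0.16–20 µg/ml), final DMSO 0.5%, for 48 h at 37° in 5% CO2. They were fixed with cold 20% TCA, stained with 0.4% sulforhodamine B, and read at 515 nm. ED50 was taken relative to DMSO controls.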

[2] = Cytotoxicity against human U373 cells after 96 hrs by sulforhodamine B assay; format: functional, U-373MG ATCC; details: U373 MG, read-out: ED50 (the source's name)
In short: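 U373 cells were treated in triplicate at 4 concentrations (0.16–20 µg/ml), final DMSO 0.5%, for 96 h at 37° in 5% CO2. Cells were fixed with cold 50% TCA, stained with 0.4% sulforhodamine B in 1% HOAc, and the dye was solubilized in 10 mM Tris. OD was read at 515 nm and ED50 was taken from percent of DMSO control.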

[3] = Cytotoxicity against human KBV1 cells after 72 hrs by sulforhodamine B assay in absence of vinblastine; format: functional; details: KB-V1, 72 h, read-out: ED50 (the source's name)
ZR-75-1 = assay: Cytotoxicity against human ZR-75-1 cells after 72 hrs by sulforhodamine B assay; format: functional; details: ZR-75-1, 72 h, read-out: ED50 (the source's name)
In short: as §1

[4] = Cytotoxicity against human BC1 cells after 72 hrs by sulforhodamine B assay; format: functional; details: BC1, 72 h, read-out: ED50 (the source's name)
In short: as §1

Compound | EC50 (MEL-2 (Homo sapiens)) [µg/mL] | EC50 (Col2) [µg/mL] | EC50 (KB) [µg/mL] | EC50 (A-431) [µg/mL] | EC50 (Lu1) [µg/mL] | EC50 (HT-1080) [µg/mL] | EC50 [1] [µg/mL] | EC50 (LNCaP) [µg/mL] | EC50 (P388) [µg/mL] | EC50 [2] [µg/mL] | EC50 [3] [µg/mL] | EC50 (ZR-75-1) [µg/mL] | EC50 [4] [µg/mL]
CC1=C(O)C(=O)C=C2C1=CC=C1[C@@]2(C)CC[C@@]2(C)[C@@H]3C[C@@](C)(O)C(=O)C[C@]3(C)CC[C@]12C | 1.5 (≈ 3.44 µM) | 5.8 (≈ 13.3 µM) | 1.7 (≈ 3.89 µM) | 1.1 (≈ 2.52 µM) | 2.2 (≈ 5.04 µM) | 2.1 (≈ 4.81 µM) | 3.3 | 1 (≈ 2.29 µM) | 2 (≈ 4.58 µM) | 0.8 (≈ 1.83 µM) | 3 (≈ 6.87 µM) | 1 (≈ 2.29 µM) | 0.9 (≈ 2.06 µM)
COC(=O)[C@]1(C)CC[C@]2(C)CC[C@]3(C)[C@H]4CC[C@]5(COC(C)=O)[C@@H](C)C(=O)CC[C@H]5[C@]4(C)CC[C@@]3(C)[C@@H]2C1 | > 20 | > 20 | 10.1 (≈ 19.1 µM) | 5.2 (≈ 9.83 µM) | 11.9 (≈ 22.5 µM) | 10 (≈ 18.9 µM) | 12 | 11.8 (≈ 22.3 µM) | > 5 | > 20 | 9.8 (≈ 18.5 µM) | 6.2 (≈ 11.7 µM) | > 20
CC1=C(O)C(=O)C=C2C1=CC=C1[C@@]2(C)CC[C@@]2(C)[C@@H]3C[C@](C)(C(=O)O)CC[C@]3(C)CC[C@]12C [CELASTROL] | 0.6 (≈ 1.33 µM) | 2.3 (≈ 5.1 µM) | 1.2 (≈ 2.66 µM) | 0.6 (≈ 1.33 µM) | 1.3 (≈ 2.88 µM) | 0.5 (≈ 1.11 µM) | 1.7 | 0.3 (≈ 0.666 µM) | 3.5 (≈ 7.77 µM) | 0.4 (≈ 0.888 µM) | 2.4 (≈ 5.33 µM) | 0.4 (≈ 0.888 µM) | 0.3 (≈ 0.666 µM)
COC(=O)[C@]1(C)CC[C@]2(C)CC[C@]3(C)[C@H]4CC[C@@]56CO[C@@](O)(CC[C@H]5[C@]4(C)CC[C@@]3(C)[C@@H]2C1)[C@@H]6C [SALASPERMIC ACID METHYL ESTER] | > 20 | > 20 | > 20 | > 20 | > 20 | > 20 | > 20 | > 20 | > 5 | > 20 | > 20 | > 20 | > 20
C[C@@H]1[C@@]23CC[C@H]4[C@@](C)(CC[C@@]5(C)[C@@H]6C[C@](C)(C(=O)O)CC[C@]6(C)CC[C@]45C)[C@@H]2CC[C@@]1(O)OC3 [SALASPERMIC ACID] | > 20 | > 20 | > 20 | > 20 | > 20 | > 20 | > 20 | > 20 | > 5 | > 20 | > 20 | > 20 | > 20
CC1=C(O)C(=O)C=C2C1=CC=C1[C@@]2(C)CC[C@@]2(C)[C@@H]3C[C@@H](C)C(=O)C[C@]3(C)CC[C@]12C [TINGENONE] | 0.2 (≈ 0.476 µM) | 0.2 (≈ 0.476 µM) | 0.9 (≈ 2.14 µM) | 0.4 (≈ 0.951 µM) | 0.6 (≈ 1.43 µM) | 0.7 (≈ 1.66 µM) | 0.5 | 0.7 (≈ 1.66 µM) | 0.1 (≈ 0.238 µM) | 0.6 (≈ 1.43 µM) | 0.4 (≈ 0.951 µM) | 0.2 (≈ 0.476 µM) | 0.3 (≈ 0.713 µM)
